Assay outcomes (PubChem)
UPR XBP1 act: activators of adaptive arm of unfolded protein response (XBP1). CHO-XBP1 luciferase reporter, IRE1-XBP1 UPR activation, luminescence; percent of tunicamycin response, DMSO as zero. activation, % at 20 µM. 330,000 compounds, 0.33% hits. AID 463104;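 active = versus positive control, 20 µM dose yields 30% or more activation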;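 note: 100% = tunicamycin at 10 µg/mL and 0% = DMSO only wells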
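Material: CHO cell line with stable XBP1 luciferase reporter; buffer or medium: F12 medium containing 10% fetal bovine serum; compound: single point, 20 µM final compound, 1% DMSO; incubation: 6 h treatment, 37 °C; measured by: glow luminescence from Steady-Glo reagent; evaluation: activation, % of tunicamycin; control set: tunicamycin high, DMSO low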
UPR CHOP act: activators of apoptotic arm of unfolded protein response (CHOP) | CHO-CHOP luciferase reporter, UPR activation, luminescence; percent of tunicamycin response over DMSO baseline | activation, % at 10 µM | 330,000 compounds, 0.34% hits | AID 449763;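 active = at 10 µM dose, activation of 40% or more, normalized to positive control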;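 note: 100% = tunicamycin at 10 µg/mL and 0% = DMSO alone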
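Test system: CHO-CHOP cells, stable luciferase reporter of PERK-eIF2a-CHOP signalling | Quantity: 500 CHO-CHOP cells per well | Buffer or medium: F12 plus 10% serum | Compound dosing: 10 µM single point, 0.5% DMSO | Schedule: 6 h compound treatment, 37 °C | Signal: Luciferase luminescence | Control set: Tunicamycin high control, DMSO low control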
CHOP inh: inhibitors of CHOP induction in ER stress response. CHO-K1 CHOP-promoter luciferase, tunicamycin-induced, 15-18 h. inhibition, % at 10 µM. 220,000 compounds, 3.8% hits;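 active = compounds that reduced the stress-induced luciferase reporter signal by more than about 70% of percent inhibition, limit read from the data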;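 note: 0% = tunicamycin plus vehicle and 100% = wells without tunicamycin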
VLA-4 inh: inhibition in a human VLA-4 binding assay; P13612; VLA-4 expressing cells, ligand binding flow cytometry; inhibition, % (about 7 µM as worked out from the volumes in the protocol); 330,000 compounds, 0.2% hits; AID 2557; in the data active = inhibition above about 50%
B2AR ag: activates human beta-2 adrenergic receptor causing internalization; Am2.2-beta2AR cells, FAP receptor internalization, flow cytometry; response, % (no concentration beside the values); P07550; 340,000 compounds, 0.43% hits;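 active = response above a set limit, near 3 SD of response in nonfluorescent compounds, cut at about 42% in these data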
Target sequence (P07550 whole entry, looked up): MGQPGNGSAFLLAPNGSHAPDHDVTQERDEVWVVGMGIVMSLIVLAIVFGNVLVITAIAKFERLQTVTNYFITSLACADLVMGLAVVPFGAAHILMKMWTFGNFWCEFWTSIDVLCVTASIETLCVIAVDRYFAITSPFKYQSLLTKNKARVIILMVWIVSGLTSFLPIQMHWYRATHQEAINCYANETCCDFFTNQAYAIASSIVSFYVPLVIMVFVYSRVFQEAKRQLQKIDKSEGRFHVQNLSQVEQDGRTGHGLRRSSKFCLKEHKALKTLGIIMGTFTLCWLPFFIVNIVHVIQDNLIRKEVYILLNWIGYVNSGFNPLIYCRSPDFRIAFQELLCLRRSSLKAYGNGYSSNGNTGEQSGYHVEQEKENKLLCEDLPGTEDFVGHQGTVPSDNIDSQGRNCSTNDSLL
B2AR ag CP1: human beta-2 adrenergic receptor agonism, cherry pick; percent response (surface receptor), % at 10 µM; 1,100 compounds, 25% hits; Am2.2-beta2AR cells, FAP surface receptor, flow cytometry; active compounds read low; shares compounds with B2AR ag;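 active = surface receptor percent response at or below 58%, roughly 3 SD from nonfluorescent compounds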
B2AR FAP counter: flagged in Am2.2 fluorescence counterscreen for beta-2AR agonists. shares compounds with B2AR ag. Am2.2 cells, FAP fluorogen flow cytometry; active compounds read low. calls only at 10 µM. 1,100 tested, under 10 active. AID 588765;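 active = percent response below a set limit in fluorescence channel 1 and below 50% in channel 8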
* marks the source's active call; other numbers are inactive results. The sample as a whole holds a higher share of hits than the screen did.

For Cc1ccc(Sc2ncccc2C(=O)NCC(c2ccc(F)cc2)N2CCOCC2)c(C)c1 (stereo not drawn) the results were UPR XBP1 act -1, UPR CHOP act 0, VLA-4 inh 7, B2AR ag 47*, B2AR ag CP1 97 and B2AR FAP counter inactive.
Screening COc1cc(NC(=O)c2csc(-c3ccncc3)n2)cc(C(=O)Nc2cccc(C(F)(F)F)c2)c1 returned UPR XBP1 act 0, UPR CHOP act 5, CHOP inh 44, VLA-4 inh 1, B2AR ag 60*, B2AR ag CP1 86 and B2AR FAP counter inactive.
For CC(C)COc1ccc(CNC(=S)N/N=C/c2ccc([N+](=O)[O-])cc2)cc1 the results were UPR XBP1 act 3, UPR CHOP act 0, CHOP inh 17, VLA-4 inh -7 and B2AR ag -8.
Screening COc1ccc(C2/C=C\CN(C(=O)Oc3ccc(C(F)(F)F)cc3)CC(=O)N2Cc2ccc(F)cc2)cc1 (stereo not drawn) returned UPR XBP1 act 1, UPR CHOP act 1, CHOP inh 21, VLA-4 inh -5 and B2AR ag 9.
`O=C(COc1ccccc1)OCc1csc(Nc2ccccc2)n1` gave UPR XBP1 act 3, UPR CHOP act -2, CHOP inh -9, VLA-4 inh 1 and B2AR ag 3.
`O=C(CCCOc1ccc(Cl)cc1Cl)NCCCO` gave UPR XBP1 act -1, UPR CHOP act 0, CHOP inh 32, VLA-4 inh -2 and B2AR ag -2.
O=C(Nc1cccc(-c2nc3ccccc3s2)c1)c1cccs1 was read as UPR XBP1 act -1, UPR CHOP act 0, CHOP inh 36, VLA-4 inh -1, B2AR ag 52*, B2AR ag CP1 46* and B2AR FAP counter inactive.
`CC(C)CC(=O)Nc1ccc(Oc2ccc3c(c2)C(=O)NC3=O)cc1` gave UPR XBP1 act -2, UPR CHOP act -1, VLA-4 inh 2 and B2AR ag 7.
For O=C1C=C(c2ccc3c(c2)OCO3)C[C@@H](c2ccc(Cl)cc2)C1 the results were UPR XBP1 act -1, UPR CHOP act -1, VLA-4 inh 44 and B2AR ag 3.
Screening O=[N+]([O-])c1ccc(N/N=C/c2cn(-c3ccccc3)nc2-c2ccccc2)cc1 returned UPR XBP1 act 2, UPR CHOP act 4, CHOP inh 14, VLA-4 inh -274 and B2AR ag -46.
`Cc1ccc2nc(N(CCCN(C)C)C(=O)c3ccc(Br)s3)sc2c1` gave UPR XBP1 act 0, UPR CHOP act 3, CHOP inh 7, VLA-4 inh 3, B2AR ag 54*, B2AR ag CP1 96 and B2AR FAP counter inactive.
For O=C(C[n+]1cccc(NC(=O)c2ccccc2)c1)c1ccc(NC(=O)c2ccccc2)cc1 the results were UPR XBP1 act -2, UPR CHOP act -3, CHOP inh -8, VLA-4 inh -3, B2AR ag 72*, B2AR ag CP1 47* and B2AR FAP counter inactive.
For Cc1c(CC(=O)N2CCC(C(N)=O)CC2)c(=O)oc2cc3c(cc12)CCC1(CCCCC1)O3 the results were UPR XBP1 act 3, UPR CHOP act 3, VLA-4 inh 36 and B2AR ag 6.
CC(CNC(=O)CN1C(=O)NC2(CCOc3ccccc32)C1=O)c1ccccc1 (stereo not drawn) was read as UPR XBP1 act -2, UPR CHOP act -2, VLA-4 inh 7 and B2AR ag -3.
`COc1ccc(CNCCC(c2ccc(OC(C)C)cc2)c2ccccc2OC)cc1` (stereo not drawn) gave UPR XBP1 act 3, UPR CHOP act 1, VLA-4 inh 7, B2AR ag 28, B2AR ag CP1 78 and B2AR FAP counter inactive.
C=CCn1c(CCNC(=O)c2cccs2)nnc1SCC(=O)c1cccc([N+](=O)[O-])c1 was read as UPR XBP1 act -4, UPR CHOP act -1, CHOP inh 1, VLA-4 inh -3, B2AR ag 106*, B2AR ag CP1 9.3* and B2AR FAP counter inactive.
Screening N#Cc1ccccc1OCC(=O)OCCCOC(=O)COc1ccccc1C#N returned UPR XBP1 act -5, UPR CHOP act 0, VLA-4 inh -6 and B2AR ag 9.
Screening Cc1ccc(CNC(=O)C2CCCN2S(=O)(=O)c2ccc(Cl)cc2)cc1 (stereo not drawn) returned UPR XBP1 act -7, UPR CHOP act 0, VLA-4 inh -6 and B2AR ag 3.
`CN(CC(=O)N1CCN(c2ccccn2)CC1)S(=O)(=O)c1ccc(Br)cc1` gave UPR XBP1 act 1, UPR CHOP act -4, CHOP inh -16, VLA-4 inh 1, B2AR ag 107*, B2AR ag CP1 27* and B2AR FAP counter inactive.
COCCCNC(=O)C[C@H]1C[C@H](C(=O)N2CCCCC2)[C@@]2(CCc3ccccc3)c3[nH]c4cc(CCC(=O)N(C)C)ccc4c3CCN2C1=O was read as UPR XBP1 act 0, UPR CHOP act 2 and B2AR ag 2.
For O=C(CSc1n[nH]c(-c2ccccc2)n1)NCc1cccc(C(=O)O)c1 the results were UPR XBP1 act -1, UPR CHOP act -1, CHOP inh -3, VLA-4 inh 17 and B2AR ag 1.
Cc1ccc(C)c(NC(=O)C(c2ccccc2)N2CCOCC2)c1 (stereo not drawn) was read as UPR XBP1 act 0, UPR CHOP act 0, CHOP inh -1, VLA-4 inh 0, B2AR ag -6, B2AR ag CP1 104 and B2AR FAP counter inactive.
Screening CCOc1ccccc1N(CC)C(=O)c1nn(C)c2c1CSc1ccccc1-2 returned UPR XBP1 act 0, UPR CHOP act 0, VLA-4 inh 14 and B2AR ag -16.
CC(C)Nc1ccc(Nc2ccnc3cc4ccccc4cc23)cc1 was read as UPR XBP1 act 12, UPR CHOP act 11, CHOP inh 12, VLA-4 inh 33, B2AR ag 80*, B2AR ag CP1 113 and B2AR FAP counter inactive.
Screening O=CNc1ccccc1 returned UPR XBP1 act 0, UPR CHOP act 5, VLA-4 inh 6 and B2AR ag -2.
For CCOc1ccc(N2C(=O)CC(SC(=NC)Nc3cccc(F)c3)C2=O)cc1 (stereo not drawn) the results were UPR XBP1 act -3, UPR CHOP act -1, CHOP inh 9, VLA-4 inh -3 and B2AR ag -8.
Cc1nn(-c2ccc(F)cc2)c(C)c1/C=C/C(=O)N1CCNC(=O)C1 was read as UPR XBP1 act -3, UPR CHOP act 1, CHOP inh 27, VLA-4 inh 7 and B2AR ag -1.
